Source: the M2OR odorant receptor database

How the values were obtained:
Details in all cases: stereoisomer not certain
OR51E1 (Homo sapiens) = molecular target: T1, OR51E1 (Homo sapiens) (UniProt Q8TCB6)
T1 sequence (whole entry): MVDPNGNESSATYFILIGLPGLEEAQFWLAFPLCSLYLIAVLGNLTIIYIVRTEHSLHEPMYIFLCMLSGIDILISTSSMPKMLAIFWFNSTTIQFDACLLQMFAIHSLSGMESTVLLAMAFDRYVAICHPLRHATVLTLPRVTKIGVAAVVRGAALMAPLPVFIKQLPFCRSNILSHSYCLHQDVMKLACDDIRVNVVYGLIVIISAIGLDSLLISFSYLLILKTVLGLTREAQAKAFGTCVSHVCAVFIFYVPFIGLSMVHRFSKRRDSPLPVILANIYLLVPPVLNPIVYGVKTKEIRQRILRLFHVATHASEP
Summary of the method: (§1)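 Assay methods differ from source to source, frequently being transient luciferase assays in mammalian cell lines. For each receptor–molecule pair, the label responsive (active) applies when the original authors judged the measured signal statistically different from baseline, and non-responsive (inactive) applies otherwise.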

OR51E2 (Homo sapiens) = molecular target: T2, OR51E2 (Homo sapiens) (UniProt Q9H255)
T2 sequence (whole entry): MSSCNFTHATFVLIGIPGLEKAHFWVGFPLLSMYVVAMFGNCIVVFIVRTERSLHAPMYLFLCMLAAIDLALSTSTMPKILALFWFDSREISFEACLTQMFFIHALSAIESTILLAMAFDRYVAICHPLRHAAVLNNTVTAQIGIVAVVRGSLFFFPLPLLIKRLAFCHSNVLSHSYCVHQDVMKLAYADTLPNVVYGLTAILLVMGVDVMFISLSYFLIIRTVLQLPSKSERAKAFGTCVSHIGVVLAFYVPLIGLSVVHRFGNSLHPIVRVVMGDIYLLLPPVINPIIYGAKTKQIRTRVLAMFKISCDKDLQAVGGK
Summary of the method: as §1

OR51L1 (Homo sapiens) = molecular target: T3, OR51L1 (Homo sapiens) (UniProt Q8NGJ5)
T3 sequence (whole entry): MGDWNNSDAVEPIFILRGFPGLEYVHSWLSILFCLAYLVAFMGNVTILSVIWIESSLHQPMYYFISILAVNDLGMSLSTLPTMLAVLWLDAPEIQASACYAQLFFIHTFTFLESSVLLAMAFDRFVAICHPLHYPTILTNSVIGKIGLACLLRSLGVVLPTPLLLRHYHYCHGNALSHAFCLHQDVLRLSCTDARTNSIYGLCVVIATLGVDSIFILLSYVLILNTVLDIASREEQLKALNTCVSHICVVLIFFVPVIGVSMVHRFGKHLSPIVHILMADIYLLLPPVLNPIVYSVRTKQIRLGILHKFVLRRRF
Summary of the method: as §1

OR51D1 (Homo sapiens) = molecular target: T4, OR51D1 (Homo sapiens) (UniProt Q8NGF3)
T4 sequence (whole entry): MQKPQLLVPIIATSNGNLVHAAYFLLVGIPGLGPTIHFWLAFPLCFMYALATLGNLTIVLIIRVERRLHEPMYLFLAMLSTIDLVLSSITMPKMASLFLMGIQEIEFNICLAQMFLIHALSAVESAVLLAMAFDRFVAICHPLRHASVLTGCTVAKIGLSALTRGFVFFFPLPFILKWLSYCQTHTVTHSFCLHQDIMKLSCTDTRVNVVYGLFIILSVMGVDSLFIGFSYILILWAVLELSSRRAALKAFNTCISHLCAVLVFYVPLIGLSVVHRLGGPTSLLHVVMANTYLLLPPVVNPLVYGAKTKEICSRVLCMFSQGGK
Summary of the method: as §1

OR51F1 (Homo sapiens) = molecular target: T5, OR51F1 (Homo sapiens) (UniProt A6NGY5)
T5 sequence (whole entry): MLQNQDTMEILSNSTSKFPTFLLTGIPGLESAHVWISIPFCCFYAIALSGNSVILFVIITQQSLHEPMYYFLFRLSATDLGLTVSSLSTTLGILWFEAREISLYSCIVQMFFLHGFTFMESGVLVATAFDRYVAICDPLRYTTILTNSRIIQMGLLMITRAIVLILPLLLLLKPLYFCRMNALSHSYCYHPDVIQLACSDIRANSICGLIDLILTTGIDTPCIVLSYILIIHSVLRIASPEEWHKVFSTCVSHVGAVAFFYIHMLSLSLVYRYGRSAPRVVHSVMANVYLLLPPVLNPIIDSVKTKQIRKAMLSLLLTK
Summary of the method: as §1

OR51F2 (Homo sapiens) = molecular target: T6, OR51F2 (Homo sapiens) (UniProt Q8NH61)
T6 sequence (whole entry): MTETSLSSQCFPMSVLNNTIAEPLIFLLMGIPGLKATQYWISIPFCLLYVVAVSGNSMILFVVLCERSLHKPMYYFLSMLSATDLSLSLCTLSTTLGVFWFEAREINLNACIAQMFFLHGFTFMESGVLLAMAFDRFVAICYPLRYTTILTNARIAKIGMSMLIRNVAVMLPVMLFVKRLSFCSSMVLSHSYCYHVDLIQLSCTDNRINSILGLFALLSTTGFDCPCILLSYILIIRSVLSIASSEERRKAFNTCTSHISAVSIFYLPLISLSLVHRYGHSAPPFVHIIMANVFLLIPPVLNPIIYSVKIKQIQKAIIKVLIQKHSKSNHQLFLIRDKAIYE
Summary of the method: as §1

OR51G1 (Homo sapiens) = molecular target: T7, OR51G1 (Homo sapiens) (UniProt Q8NGK1)
T7 sequence (whole entry): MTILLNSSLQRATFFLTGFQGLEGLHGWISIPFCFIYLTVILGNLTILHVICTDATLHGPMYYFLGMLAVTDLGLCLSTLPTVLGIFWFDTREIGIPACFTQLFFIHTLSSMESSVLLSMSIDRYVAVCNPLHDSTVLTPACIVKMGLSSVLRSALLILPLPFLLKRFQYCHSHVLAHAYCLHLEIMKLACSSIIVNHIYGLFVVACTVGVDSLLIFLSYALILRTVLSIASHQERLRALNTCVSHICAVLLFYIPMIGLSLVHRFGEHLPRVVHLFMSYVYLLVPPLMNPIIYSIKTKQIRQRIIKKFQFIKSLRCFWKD
Summary of the method: as §1

OR51G2 (Homo sapiens) = molecular target: T8, OR51G2 (Homo sapiens) (UniProt Q8NGK0)
T8 sequence (whole entry): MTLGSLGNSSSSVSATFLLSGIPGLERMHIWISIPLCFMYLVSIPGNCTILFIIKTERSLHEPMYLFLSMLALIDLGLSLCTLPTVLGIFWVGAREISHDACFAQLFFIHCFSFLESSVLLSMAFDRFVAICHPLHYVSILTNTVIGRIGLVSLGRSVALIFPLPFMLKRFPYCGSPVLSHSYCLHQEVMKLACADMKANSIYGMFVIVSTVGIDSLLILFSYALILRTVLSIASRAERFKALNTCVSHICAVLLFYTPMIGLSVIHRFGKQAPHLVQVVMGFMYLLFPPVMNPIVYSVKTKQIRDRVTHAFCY
Summary of the method: as §1

OR51I1 (Homo sapiens) = molecular target: T9, OR51I1 (Homo sapiens) (UniProt Q9H343)
T9 sequence (whole entry): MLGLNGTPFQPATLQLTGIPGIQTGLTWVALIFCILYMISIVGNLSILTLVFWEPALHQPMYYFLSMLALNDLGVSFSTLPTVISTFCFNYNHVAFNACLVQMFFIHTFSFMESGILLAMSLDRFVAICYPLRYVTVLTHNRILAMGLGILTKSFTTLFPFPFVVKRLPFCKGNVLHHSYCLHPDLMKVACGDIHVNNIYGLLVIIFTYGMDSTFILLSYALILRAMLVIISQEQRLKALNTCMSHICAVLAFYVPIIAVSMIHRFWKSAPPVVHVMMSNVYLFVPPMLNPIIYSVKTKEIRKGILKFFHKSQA
Summary of the method: as §1

OR51I2 (Homo sapiens) = molecular target: T10, OR51I2 (Homo sapiens) (UniProt Q9H344)
T10 sequence (whole entry): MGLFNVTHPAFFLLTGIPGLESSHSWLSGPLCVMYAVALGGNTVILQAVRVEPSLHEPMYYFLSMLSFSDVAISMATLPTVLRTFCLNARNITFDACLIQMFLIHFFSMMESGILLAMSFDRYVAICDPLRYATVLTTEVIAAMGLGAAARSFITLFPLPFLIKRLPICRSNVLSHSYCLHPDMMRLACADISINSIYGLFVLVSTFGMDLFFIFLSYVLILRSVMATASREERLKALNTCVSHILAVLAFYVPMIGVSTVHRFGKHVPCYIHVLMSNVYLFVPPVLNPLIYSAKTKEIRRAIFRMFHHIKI
Summary of the method: as §1

OR51J1 (Homo sapiens) = molecular target: T11, OR51J1 (Homo sapiens) (UniProt Q9H342)
T11 sequence (whole entry): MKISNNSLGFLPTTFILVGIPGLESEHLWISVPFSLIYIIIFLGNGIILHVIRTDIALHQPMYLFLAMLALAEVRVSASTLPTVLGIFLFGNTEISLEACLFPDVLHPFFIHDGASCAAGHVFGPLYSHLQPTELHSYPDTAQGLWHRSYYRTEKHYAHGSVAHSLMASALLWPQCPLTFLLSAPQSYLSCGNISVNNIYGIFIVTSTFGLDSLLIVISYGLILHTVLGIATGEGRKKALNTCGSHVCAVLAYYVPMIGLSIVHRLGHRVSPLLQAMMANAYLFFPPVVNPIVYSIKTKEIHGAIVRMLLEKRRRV
Summary of the method: as §1

OR51M1 (Homo sapiens) = molecular target: T12, OR51M1 (Homo sapiens) (UniProt Q9H341)
T12 sequence (whole entry): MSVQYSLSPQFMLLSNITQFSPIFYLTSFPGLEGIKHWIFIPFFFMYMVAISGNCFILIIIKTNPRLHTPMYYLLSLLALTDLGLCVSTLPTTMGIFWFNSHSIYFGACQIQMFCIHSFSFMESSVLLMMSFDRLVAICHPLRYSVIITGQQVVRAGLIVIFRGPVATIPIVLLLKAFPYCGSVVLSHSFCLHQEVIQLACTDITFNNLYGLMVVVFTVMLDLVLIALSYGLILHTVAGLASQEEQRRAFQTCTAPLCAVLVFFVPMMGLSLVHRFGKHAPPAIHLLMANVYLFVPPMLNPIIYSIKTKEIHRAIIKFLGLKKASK
Summary of the method: as §1

OR51Q1 (Homo sapiens) = molecular target: T13, OR51Q1 (Homo sapiens) (UniProt Q8NH59)
T13 sequence (whole entry): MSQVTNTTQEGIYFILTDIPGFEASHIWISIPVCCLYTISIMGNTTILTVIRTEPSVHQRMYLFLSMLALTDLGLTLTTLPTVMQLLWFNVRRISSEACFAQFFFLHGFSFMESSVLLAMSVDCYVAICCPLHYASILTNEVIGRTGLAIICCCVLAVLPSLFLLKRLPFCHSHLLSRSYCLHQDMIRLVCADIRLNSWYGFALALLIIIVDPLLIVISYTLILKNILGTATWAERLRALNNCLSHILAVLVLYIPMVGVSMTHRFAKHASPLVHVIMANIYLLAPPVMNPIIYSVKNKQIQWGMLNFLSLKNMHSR
Summary of the method: as §1

OR51S1 (Homo sapiens) = molecular target: T14, OR51S1 (Homo sapiens) (UniProt Q8NGJ8)
T14 sequence (whole entry): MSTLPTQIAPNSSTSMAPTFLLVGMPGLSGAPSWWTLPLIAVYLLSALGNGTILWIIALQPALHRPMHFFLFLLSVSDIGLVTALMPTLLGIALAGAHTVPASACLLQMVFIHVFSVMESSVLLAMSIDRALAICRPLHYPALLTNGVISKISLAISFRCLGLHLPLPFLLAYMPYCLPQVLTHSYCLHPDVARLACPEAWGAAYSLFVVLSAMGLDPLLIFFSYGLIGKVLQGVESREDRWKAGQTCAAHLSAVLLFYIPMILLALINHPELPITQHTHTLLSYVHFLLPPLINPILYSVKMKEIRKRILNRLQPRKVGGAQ
Summary of the method: as §1

OR51T1 (Homo sapiens) = molecular target: T15, OR51T1 (Homo sapiens) (UniProt Q8NGJ9)
T15 sequence (whole entry): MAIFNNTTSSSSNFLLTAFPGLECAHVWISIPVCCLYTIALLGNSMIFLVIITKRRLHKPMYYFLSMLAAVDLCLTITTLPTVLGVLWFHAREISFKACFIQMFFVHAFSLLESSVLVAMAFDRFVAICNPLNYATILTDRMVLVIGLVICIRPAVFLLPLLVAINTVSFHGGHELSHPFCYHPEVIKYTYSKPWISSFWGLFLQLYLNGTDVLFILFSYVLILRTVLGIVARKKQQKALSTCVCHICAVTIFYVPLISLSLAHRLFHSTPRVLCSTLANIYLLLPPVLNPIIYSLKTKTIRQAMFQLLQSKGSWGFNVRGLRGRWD
Summary of the method: as §1

OR51V1 (Homo sapiens) = molecular target: T16, OR51V1 (Homo sapiens) (UniProt Q9H2C8)
T16 sequence (whole entry): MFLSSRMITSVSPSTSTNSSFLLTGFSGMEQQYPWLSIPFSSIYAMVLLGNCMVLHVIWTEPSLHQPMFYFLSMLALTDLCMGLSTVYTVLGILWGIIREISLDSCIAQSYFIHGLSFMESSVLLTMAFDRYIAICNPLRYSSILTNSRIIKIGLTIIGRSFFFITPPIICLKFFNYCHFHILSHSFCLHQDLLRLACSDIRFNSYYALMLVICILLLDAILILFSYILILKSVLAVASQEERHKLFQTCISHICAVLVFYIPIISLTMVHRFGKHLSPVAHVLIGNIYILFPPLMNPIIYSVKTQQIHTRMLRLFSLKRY
Summary of the method: as §1

OR52A1 (Homo sapiens) = molecular target: T17, OR52A1 (Homo sapiens) (UniProt Q9UKL2)
T17 sequence (whole entry): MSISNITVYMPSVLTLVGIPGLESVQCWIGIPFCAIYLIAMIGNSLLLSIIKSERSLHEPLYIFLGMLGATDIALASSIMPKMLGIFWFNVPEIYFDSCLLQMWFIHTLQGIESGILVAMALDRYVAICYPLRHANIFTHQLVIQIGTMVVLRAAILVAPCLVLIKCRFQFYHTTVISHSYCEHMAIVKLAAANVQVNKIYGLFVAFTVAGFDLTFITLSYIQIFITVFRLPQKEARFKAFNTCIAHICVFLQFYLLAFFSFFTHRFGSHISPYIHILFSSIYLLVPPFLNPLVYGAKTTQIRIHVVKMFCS
Summary of the method: as §1

OR52A4P (Homo sapiens) = molecular target: T18, OR52A4P (Homo sapiens) (UniProt A6NMU1)
T18 sequence (whole entry): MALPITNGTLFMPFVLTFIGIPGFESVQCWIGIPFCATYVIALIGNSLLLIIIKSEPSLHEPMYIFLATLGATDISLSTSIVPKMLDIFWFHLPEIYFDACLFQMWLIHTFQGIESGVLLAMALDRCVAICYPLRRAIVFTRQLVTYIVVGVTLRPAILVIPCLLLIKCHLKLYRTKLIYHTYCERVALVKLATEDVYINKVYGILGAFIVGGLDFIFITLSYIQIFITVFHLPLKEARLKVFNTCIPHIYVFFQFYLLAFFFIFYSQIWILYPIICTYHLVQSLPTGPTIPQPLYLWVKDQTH
Summary of the method: as §1

Measured: odorant receptor agonist call

CCCCCCCCCCCC(=O)O
inactive: OR51E1 (Homo sapiens)

CCCCCC(=O)CC
inactive: OR51E1 (Homo sapiens) | OR51E2 (Homo sapiens) | OR51L1 (Homo sapiens)

CCC(S)C(C)CO (configuration not stated)
inactive: all assays above
